Columns and labels:
[1] = Dissociation constant, pKa of the compound; format: physicochemical
[2] = biological target: T1, Lysine-specific demethylase 4C (Homo sapiens, UniProt Q9H3R0); assay: Inhibition of N-terminal his-tagged human KDM4C expressed in Escherichia coli BL21(DE3) using trimethylated peptide substrate by RFMS assay
T1 sequence (Q9H3R0 whole entry): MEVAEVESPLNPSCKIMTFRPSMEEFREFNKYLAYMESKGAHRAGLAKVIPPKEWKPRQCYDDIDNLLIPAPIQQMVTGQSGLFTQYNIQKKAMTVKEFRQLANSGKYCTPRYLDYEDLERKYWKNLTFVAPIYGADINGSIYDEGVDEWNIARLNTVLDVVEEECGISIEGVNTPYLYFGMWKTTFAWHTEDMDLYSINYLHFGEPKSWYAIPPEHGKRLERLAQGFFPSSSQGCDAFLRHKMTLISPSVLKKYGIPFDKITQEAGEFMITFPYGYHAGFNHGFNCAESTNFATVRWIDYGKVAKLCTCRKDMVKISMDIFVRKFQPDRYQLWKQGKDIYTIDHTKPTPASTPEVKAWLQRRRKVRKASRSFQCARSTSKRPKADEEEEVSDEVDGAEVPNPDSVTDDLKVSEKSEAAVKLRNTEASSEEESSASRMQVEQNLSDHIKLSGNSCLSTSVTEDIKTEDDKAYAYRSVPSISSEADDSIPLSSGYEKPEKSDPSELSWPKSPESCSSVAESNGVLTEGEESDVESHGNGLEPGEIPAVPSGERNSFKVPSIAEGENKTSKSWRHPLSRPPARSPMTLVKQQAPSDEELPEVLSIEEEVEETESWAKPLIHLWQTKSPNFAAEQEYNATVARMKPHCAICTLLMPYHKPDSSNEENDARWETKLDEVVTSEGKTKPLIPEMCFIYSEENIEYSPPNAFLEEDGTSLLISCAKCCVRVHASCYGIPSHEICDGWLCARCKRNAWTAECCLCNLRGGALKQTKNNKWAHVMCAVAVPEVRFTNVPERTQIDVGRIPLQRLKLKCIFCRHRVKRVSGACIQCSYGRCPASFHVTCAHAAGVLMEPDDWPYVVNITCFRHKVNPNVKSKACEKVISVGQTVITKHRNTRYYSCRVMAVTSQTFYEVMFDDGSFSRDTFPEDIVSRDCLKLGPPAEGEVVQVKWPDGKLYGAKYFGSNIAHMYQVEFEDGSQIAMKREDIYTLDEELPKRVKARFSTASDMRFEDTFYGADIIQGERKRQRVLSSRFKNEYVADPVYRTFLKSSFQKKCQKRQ

[3] = biological target: T1, Lysine-specific demethylase 4C; assay: Inhibition of N-terminal his-tagged full-length human KDM4C transfected in U2OS cells assessed as inhibition of H3K9Me3 demethylation for 24 hrs; format: cell-based
Prolyl hydroxylase EGLN3 = Prolyl hydroxylase EGLN3 (Homo sapiens, UniProt Q9H6Z9); assay: Inhibition of full-length EGLN3 (unknown origin) expressed in Escherichia coli BL21(DE3) cells by HTRF assay
[4] = biological target: T2, Lysine-specific demethylase 5C (Homo sapiens, UniProt P41229); assay: Inhibition of human KDM5C transfected in U2OS cells assessed as inhibition of […] demethylation for 24 hrs; format: cell-based; details: read-out: IC50
Outline: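 High-content cell imaging assay in U2OS cells overexpressing KDM5C, the same cell type as the KDM4C cellular mechanistic assay. Cellular potency reported as pIC50.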

[5] = biological target: T3, Lysine-specific demethylase 4D (Homo sapiens, UniProt Q6B0I6); assay: Inhibition of KDM4D (unknown origin) by RFMS assay
T3 sequence (Q6B0I6 whole entry): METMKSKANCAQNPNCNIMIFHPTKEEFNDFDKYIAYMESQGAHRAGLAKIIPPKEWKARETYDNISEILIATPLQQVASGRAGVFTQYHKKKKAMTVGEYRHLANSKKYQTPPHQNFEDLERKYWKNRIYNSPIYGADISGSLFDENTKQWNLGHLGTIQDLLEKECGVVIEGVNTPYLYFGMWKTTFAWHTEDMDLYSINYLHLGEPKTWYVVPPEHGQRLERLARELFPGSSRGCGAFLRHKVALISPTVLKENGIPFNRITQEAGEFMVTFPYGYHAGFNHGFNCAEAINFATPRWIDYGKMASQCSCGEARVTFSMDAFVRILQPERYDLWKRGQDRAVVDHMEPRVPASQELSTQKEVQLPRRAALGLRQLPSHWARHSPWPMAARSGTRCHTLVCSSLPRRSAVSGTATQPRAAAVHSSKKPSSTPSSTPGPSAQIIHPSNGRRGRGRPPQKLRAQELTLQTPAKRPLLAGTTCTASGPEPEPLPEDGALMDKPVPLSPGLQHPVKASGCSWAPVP

[6] = biological target: Lysine-specific demethylase 6B (Homo sapiens, UniProt O15054); assay: Inhibition of KDM6B (unknown origin) by RFMS assay
[7] = biological target: T2, Lysine-specific demethylase 5C; assay: Inhibition of KDM5C catalytic domain (1 -764 aa) (unknown origin) expressed in Sf9 cells using H3K4Me3 peptide as substrate by RFMS assay
[8] = biological target: T4, Lysine-specific demethylase 4A (Homo sapiens, UniProt O75164); assay: Inhibition of KDM4A (unknown origin) by RFMS assay
T4 sequence (O75164 whole entry): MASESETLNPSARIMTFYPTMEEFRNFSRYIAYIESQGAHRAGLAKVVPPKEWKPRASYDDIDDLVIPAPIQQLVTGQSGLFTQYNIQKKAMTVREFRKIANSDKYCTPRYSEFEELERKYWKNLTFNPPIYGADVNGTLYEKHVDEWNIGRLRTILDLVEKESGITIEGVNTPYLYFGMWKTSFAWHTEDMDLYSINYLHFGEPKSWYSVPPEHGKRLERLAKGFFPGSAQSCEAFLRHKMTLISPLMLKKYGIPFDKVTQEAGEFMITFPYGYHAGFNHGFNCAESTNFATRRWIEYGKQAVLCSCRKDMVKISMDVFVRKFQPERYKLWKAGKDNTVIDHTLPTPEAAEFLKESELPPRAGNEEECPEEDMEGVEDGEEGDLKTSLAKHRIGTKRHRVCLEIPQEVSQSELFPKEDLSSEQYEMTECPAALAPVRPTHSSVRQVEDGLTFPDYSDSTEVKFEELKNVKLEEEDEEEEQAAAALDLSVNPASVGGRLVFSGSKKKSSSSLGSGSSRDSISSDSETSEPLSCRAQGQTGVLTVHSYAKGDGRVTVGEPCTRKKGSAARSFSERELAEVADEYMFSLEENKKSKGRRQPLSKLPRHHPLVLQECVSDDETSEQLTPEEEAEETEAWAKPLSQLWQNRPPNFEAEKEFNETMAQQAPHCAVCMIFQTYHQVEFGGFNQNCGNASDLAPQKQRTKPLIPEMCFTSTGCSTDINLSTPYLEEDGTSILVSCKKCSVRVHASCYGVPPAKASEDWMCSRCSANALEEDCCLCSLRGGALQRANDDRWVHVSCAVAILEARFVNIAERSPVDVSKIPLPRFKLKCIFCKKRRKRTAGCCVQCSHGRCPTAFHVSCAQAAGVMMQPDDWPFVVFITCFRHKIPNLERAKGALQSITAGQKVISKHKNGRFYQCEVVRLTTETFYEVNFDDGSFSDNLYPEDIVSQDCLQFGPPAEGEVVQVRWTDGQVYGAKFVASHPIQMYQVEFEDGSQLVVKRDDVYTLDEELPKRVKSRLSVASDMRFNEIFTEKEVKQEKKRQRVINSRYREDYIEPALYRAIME

[9] = biological target: T1, Lysine-specific demethylase 4C; assay: Inhibition of N-terminal HALO-tagged full-length human KDM4C transfected in U2OS cells assessed as inhibition of H3K9Me3 demethylation for 24 hrs
physchem = details: buffer, pH 7.4
[10] = biological target: T5, Lysine-specific demethylase 4E (Homo sapiens, UniProt B2RXH2); assay: Inhibition of KDM4E (unknown origin) by RFMS assay
T5 sequence (B2RXH2 whole entry): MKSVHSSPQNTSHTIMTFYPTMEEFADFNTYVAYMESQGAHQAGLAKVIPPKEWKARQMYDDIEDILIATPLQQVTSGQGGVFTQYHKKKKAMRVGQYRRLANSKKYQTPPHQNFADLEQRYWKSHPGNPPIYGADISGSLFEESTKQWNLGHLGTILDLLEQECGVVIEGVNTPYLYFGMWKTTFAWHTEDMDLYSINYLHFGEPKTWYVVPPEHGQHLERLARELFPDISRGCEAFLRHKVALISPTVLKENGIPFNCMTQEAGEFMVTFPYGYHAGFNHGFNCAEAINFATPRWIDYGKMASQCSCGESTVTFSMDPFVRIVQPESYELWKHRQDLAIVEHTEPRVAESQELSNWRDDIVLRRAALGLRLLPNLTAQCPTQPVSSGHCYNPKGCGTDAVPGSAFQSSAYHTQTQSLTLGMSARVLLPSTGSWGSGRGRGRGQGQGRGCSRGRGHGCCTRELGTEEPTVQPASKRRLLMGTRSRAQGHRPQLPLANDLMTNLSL

T2 sequence (P41229 whole entry): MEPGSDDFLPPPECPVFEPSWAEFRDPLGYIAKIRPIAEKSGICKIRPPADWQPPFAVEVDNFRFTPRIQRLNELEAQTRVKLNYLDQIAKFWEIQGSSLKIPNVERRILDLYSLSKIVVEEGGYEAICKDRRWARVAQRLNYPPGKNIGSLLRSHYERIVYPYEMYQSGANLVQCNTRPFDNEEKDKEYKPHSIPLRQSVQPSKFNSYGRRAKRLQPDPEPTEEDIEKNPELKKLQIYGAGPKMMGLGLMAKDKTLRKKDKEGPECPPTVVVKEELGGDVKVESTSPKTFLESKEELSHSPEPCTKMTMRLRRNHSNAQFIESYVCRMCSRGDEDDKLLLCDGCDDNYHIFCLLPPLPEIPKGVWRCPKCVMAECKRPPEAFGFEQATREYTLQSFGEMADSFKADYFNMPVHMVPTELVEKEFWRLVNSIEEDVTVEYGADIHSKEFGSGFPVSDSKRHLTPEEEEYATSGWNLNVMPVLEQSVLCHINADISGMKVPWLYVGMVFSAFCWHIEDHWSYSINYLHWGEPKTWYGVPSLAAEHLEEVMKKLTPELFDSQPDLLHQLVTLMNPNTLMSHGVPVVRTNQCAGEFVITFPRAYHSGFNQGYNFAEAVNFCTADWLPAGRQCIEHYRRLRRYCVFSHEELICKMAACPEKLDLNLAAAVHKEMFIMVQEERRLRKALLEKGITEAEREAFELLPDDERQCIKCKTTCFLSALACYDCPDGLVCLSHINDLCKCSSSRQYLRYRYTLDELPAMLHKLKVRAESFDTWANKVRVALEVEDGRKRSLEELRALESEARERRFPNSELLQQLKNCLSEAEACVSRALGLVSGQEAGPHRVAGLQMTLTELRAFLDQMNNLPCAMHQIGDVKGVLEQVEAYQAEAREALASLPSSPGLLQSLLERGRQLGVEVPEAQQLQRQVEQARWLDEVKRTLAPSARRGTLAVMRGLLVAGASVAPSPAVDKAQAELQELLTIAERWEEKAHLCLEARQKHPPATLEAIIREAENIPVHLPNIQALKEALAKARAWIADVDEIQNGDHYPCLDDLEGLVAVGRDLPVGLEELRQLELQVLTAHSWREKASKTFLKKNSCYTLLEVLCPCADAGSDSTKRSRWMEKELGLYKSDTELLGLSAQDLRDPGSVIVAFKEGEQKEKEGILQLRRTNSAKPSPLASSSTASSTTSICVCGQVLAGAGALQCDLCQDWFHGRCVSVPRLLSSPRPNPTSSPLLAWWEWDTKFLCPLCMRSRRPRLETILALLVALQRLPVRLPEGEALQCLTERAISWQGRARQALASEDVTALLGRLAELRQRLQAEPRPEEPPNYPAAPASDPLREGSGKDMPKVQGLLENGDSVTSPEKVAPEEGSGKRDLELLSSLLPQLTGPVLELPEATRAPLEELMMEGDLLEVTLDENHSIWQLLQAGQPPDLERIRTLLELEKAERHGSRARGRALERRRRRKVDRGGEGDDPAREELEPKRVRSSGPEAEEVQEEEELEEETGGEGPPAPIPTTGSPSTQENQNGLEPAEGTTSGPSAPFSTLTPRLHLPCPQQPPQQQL
Chain of Prolyl hydroxylase EGLN3 (Q9H6Z9 whole entry): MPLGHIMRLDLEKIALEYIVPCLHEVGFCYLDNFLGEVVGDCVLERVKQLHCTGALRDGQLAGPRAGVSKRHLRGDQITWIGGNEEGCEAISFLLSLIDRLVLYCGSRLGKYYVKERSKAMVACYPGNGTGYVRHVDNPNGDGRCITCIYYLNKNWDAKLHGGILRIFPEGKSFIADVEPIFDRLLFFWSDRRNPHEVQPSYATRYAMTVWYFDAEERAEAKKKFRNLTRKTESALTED
Chain of Lysine-specific demethylase 6B (O15054 whole entry, the tested form may be a part): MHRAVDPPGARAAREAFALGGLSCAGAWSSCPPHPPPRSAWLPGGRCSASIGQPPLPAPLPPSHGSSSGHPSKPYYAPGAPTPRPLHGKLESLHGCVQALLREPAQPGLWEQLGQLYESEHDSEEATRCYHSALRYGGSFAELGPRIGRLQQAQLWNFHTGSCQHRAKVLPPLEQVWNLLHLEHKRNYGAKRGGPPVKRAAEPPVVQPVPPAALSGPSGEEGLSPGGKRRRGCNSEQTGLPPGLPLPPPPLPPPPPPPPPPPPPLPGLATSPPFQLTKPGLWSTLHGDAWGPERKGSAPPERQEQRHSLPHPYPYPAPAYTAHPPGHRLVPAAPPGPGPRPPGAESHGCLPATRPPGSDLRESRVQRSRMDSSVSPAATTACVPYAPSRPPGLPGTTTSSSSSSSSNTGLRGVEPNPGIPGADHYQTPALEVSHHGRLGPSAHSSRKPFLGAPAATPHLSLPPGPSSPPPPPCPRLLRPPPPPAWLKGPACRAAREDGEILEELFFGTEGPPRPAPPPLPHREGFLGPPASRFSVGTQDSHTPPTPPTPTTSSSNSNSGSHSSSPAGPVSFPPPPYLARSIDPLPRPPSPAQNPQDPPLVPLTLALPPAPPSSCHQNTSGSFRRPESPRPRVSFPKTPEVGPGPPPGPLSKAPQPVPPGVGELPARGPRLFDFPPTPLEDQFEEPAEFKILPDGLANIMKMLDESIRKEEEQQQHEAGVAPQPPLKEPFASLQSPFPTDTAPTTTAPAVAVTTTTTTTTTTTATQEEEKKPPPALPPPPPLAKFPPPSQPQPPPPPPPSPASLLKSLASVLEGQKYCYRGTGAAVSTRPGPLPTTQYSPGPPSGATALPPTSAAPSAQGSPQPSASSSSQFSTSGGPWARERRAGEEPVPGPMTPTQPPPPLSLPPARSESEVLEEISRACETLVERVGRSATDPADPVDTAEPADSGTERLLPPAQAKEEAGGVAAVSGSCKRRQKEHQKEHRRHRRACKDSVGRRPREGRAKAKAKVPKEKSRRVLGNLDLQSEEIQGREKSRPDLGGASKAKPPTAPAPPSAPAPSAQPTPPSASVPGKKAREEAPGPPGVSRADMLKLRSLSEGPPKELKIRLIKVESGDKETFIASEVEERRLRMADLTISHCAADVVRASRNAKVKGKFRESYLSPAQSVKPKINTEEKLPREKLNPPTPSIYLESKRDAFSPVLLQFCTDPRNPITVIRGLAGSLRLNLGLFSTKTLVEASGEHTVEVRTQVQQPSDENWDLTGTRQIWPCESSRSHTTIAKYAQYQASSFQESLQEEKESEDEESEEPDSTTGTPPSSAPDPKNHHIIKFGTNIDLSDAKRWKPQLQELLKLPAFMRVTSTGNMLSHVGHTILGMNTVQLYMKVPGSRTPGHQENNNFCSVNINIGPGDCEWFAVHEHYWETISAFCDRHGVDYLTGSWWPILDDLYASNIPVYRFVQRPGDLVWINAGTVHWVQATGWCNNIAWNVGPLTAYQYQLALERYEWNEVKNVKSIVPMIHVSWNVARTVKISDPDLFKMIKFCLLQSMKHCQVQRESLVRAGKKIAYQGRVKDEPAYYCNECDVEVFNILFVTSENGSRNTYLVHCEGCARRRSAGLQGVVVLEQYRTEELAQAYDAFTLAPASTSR

Row | pKa [1] | IC50 [2] [µM] | IC50 [3] [µM] | IC50 (Prolyl hydroxylase EGLN3) [µM] | IC50 [4] [µM] | IC50 [5] [µM] | IC50 [6] [µM] | IC50 [7] [µM] | IC50 [8] [µM] | IC50 [9] [µM] | logD (physchem) | IC50 [10] [µM] | Compound
1 | 6.8 | 0.794 | > 100 |  |  |  |  |  |  |  |  |  | CCSc1nc2cnccc2c(=O)[nH]1
2 | 8.6 | 3.16 |  |  |  |  |  |  |  |  |  |  | CCNc1nc2cnccc2c(=O)[nH]1
3 | 7.5 | 1 | 63.1 |  |  |  |  |  |  |  |  |  | CCOc1nc2cnccc2c(=O)[nH]1
4 | 8.8 | 12.6 |  |  |  |  |  |  |  |  |  |  | CCCc1nc2cnccc2c(=O)[nH]1
5 |  | 0.631 | 5.01 | > 100 | 2.5 | 0.398 | > 100 | 0.0794 | 0.631 | 2 | 2.9 | 0.501 | O=c1[nH]c(Oc2cnn(CC3CCCCC3)c2)nc2cnccc12
